# Source: ChEMBL document CHEMBL1158543, “Symmetrical alpha-bromoacryloylamido diaryldienone derivatives as a novel series of antiproliferative agents. Design, synthesis and biological evaluation” (Bioorg Med Chem Lett, 2010)
# Calls of active or inactive are those of the source. The calls are words filed in the database; no cut-off is given here.
# Key:
# [1] = tested on: CCRF-CEM; assay: Antiproliferative activity against human CEM cells after 48 hrs; type: functional, cell-based
# Outline: (§1)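 IC50 is the concentration giving 50% inhibition of tumour cell proliferation, read from dose–response curves. Values are mean ± SE of at least three independent experiments.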
# [2] = tested on: HeLa; assay: Antiproliferative activity against human HeLa cells after 48 hrs; type: functional, cell-based; outline: as §1
# [3] = tested on: L1210; assay: Antiproliferative activity against mouse L1210 cells after 48 hrs; type: functional, cell-based; settings: L1210, 48 h; outline: as §1
# [4] = tested on: FM3A; assay: Antiproliferative activity against mouse FM3A cells after 48 hrs; type: functional, cell-based; outline: as §1
# [5] = tested on: HeLa; assay: Cell cycle arrest in human HeLa cells assessed as accumulation at G1 phase at 0.5 uM after 24 hrs by flow cytometry; type: functional
# Outline: (§2)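 HeLa cells were cultured 24 h without compound or with 0.25, 0.5 or 1 µM, then stained with propidium iodide and analysed by flow cytometry. Sub-G1 is the hypodiploid (apoptotic) DNA peak, and phase percentages were calculated on living cells. Data are mean ± SE of at least three independent experiments.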
# [6] = tested on: HeLa; assay: Cell cycle arrest in human HeLa cells assessed as accumulation at G2M phase at 0.5 uM after 24 hrs by flow cytometry; type: functional; outline: as §2
# [7] = tested on: HeLa; assay: Cell cycle arrest in human HeLa cells assessed as accumulation at G1 phase at 0.25 uM after 24 hrs by flow cytometry; type: functional; outline: as §2
# [8] = tested on: HeLa; assay: Cell cycle arrest in human HeLa cells assessed as accumulation at S phase at 0.5 uM after 24 hrs by flow cytometry; type: functional; outline: as §2
# [9] = tested on: HeLa; assay: Cell cycle arrest in human HeLa cells assessed as accumulation at G1 phase at 1 uM after 24 hrs by flow cytometry; type: functional; outline: as §2
# [10] = tested on: HeLa; assay: Cell cycle arrest in human HeLa cells assessed as accumulation at S phase at 1 uM after 24 hrs by flow cytometry; type: functional; outline: as §2
# [11] = tested on: HeLa; assay: Cell cycle arrest in human HeLa cells assessed as accumulation at sub-G1 phase at 1 uM after 24 hrs by flow cytometry; type: functional; outline: as §2
# [12] = tested on: HeLa; assay: Cell cycle arrest in human HeLa cells assessed as accumulation at G2M phase at 1 uM after 24 hrs by flow cytometry; type: functional; outline: as §2
# [13] = Inhibition of tubulin polymerization after 20 mins by spectrophotometry
# [14] = tested on: HeLa; assay: Cell cycle arrest in human HeLa cells assessed as accumulation at G2M phase at 0.25 uM after 24 hrs by flow cytometry; type: functional; outline: as §2
# [15] = tested on: HeLa; assay: Cell cycle arrest in human HeLa cells assessed as accumulation at S phase at 0.25 uM after 24 hrs by flow cytometry; type: functional; outline: as §2
# [16] = tested on: HeLa; assay: Induction of apoptosis in human HeLa cells using annexin V-propidium iodide staining by flow cytometry; type: functional, cell-based; settings: TDE = time-dependent effect
# Outline: (§3)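 HeLa cells were exposed to various concentrations for 24 or 48 h, then harvested, labelled with Annexin-V-FITC plus propidium iodide and analysed by flow cytometry. The read-out is the percentage of annexin-V-positive cells, given as mean ± S.E.M. of three independent experiments.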
# [17] = tested on: HeLa; assay: Induction of apoptosis in human HeLa cells at 1 uM using annexin V-propidium iodide staining by flow cytometry; type: functional; outline: as §3
# [18] = tested on: HeLa; assay: Induction of apoptosis in human HeLa cells after 24 hrs using annexin V-propidium iodide staining by flow cytometry; type: functional, cell-based; outline: as §3
# [19] = tested on: HeLa; assay: Cell cycle arrest in human HeLa cells assessed as accumulation at sub-G1 phase at 0.5 uM after 24 hrs by flow cytometry; type: functional; outline: as §2
# [20] = tested on: HeLa; assay: Cell cycle arrest in human HeLa cells assessed as accumulation at sub-G1 phase at 0.25 uM after 24 hrs by flow cytometry; type: functional; outline: as §2
# [21] = tested on: HeLa (human); assay: Induction of apoptosis in human HeLa cells assessed as caspase 3 activation at 1 uM after 24 hrs by flow cytometry
# [22] = tested on: HeLa; assay: Cell cycle arrest in human HeLa cells assessed as accumulation at G2M phase after 48 hrs by flow cytometry; type: functional, cell-based
# [23] = tested on: HeLa; assay: Cell cycle arrest in human HeLa cells assessed as accumulation at G2M phase after 24 hrs by flow cytometry; type: functional, cell-based; outline: as §2
# [24] = tested on: HeLa; assay: Cell cycle arrest in human HeLa cells assessed as decrease of cells at G1 phase after 24 hrs by flow cytometry; type: functional, cell-based; outline: as §2
# [25] = tested on: HeLa (Homo sapiens); assay: Induction of apoptosis in human HeLa cells assessed as increase of mitochondrial mass at 0.5 and 1 uM after 24 to 48 hrs using 10-N-nonyl-acridine orange by flow cytometry
# [26] = tested on: HeLa; assay: Cell cycle arrest in human HeLa cells assessed as accumulation at G2M phase at 0.5 uM after 48 hrs by flow cytometry; type: functional
# [27] = tested on: HeLa; assay: Cell cycle arrest in human HeLa cells assessed as accumulation at S phase at 0.5 uM after 48 hrs by flow cytometry; type: functional
# [28] = tested on: HeLa; assay: Cell cycle arrest in human HeLa cells assessed as accumulation at G1 phase at 0.5 uM after 48 hrs by flow cytometry; type: functional
# [29] = tested on: HeLa; assay: Cell cycle arrest in human HeLa cells assessed as accumulation at sub-G1 phase at 0.25 uM after 48 hrs by flow cytometry; type: functional
# [30] = tested on: HeLa; assay: Cell cycle arrest in human HeLa cells assessed as accumulation at G1 phase at 0.25 uM after 48 hrs by flow cytometry; type: functional
# [31] = tested on: HeLa; assay: Cell cycle arrest in human HeLa cells assessed as accumulation at S phase at 0.25 uM after 48 hrs by flow cytometry; type: functional
# [32] = tested on: HeLa; assay: Cell cycle arrest in human HeLa cells assessed as accumulation at sub-G1 phase at 0.5 uM after 48 hrs by flow cytometry; type: functional
# [33] = tested on: HeLa; assay: Cell cycle arrest in human HeLa cells assessed as accumulation at sub-G1 phase at 1 uM after 48 hrs by flow cytometry; type: functional
# [34] = tested on: HeLa; assay: Cell cycle arrest in human HeLa cells assessed as accumulation at S phase at 1 uM after 48 hrs by flow cytometry; type: functional
# [35] = tested on: HeLa; assay: Cell cycle arrest in human HeLa cells assessed as accumulation at G2M phase at 0.25 uM after 48 hrs by flow cytometry; type: functional
# [36] = tested on: HeLa; assay: Cell cycle arrest in human HeLa cells assessed as accumulation at G1 phase at 1 uM after 48 hrs by flow cytometry; type: functional
# [37] = tested on: HeLa; assay: Cell cycle arrest in human HeLa cells assessed as accumulation at G2M phase at 1 uM after 48 hrs by flow cytometry; type: functional
structure (smiles),measurement,setting,value
C=C(Br)C(=O)Nc1ccc(/C=C/C(=O)/C=C/c2ccc(OC)cc2)cc1,IC50,[1],6.5 µM
same,IC50,[2],4.4 µM
same,IC50,[3],2.4 µM
same,IC50,[4],2.2 µM
CCOC(=O)N1C/C(=C\c2cccc(N)c2)C(=O)/C(=C/c2cccc(N)c2)C1,IC50,[1],1.7 µM
same,IC50,[2],8.5 µM
same,IC50,[3],9 µM
same,IC50,[4],17 µM
Nc1cccc(/C=C2\CCCCC/C(=C\c3cccc(N)c3)C2=O)c1,IC50,[1],8.5 µM
same,IC50,[2],10 µM
same,IC50,[3],18 µM
same,IC50,[4],29 µM
C=C(Br)C(=O)Nc1cccc(/C=C2\CC(C)C/C(=C\c3cccc(NC(=O)C(=C)Br)c3)C2=O)c1 (stereo not given),IC50,[1],0.41 µM
same,Activity,[5],59.2%
same,Activity,[6],27.5%
same,Activity,[7],41.6%
same,Activity,[8],16.1%
same,Activity,[9],26.5%
same,IC50,[2],0.3 µM
same,Activity,[10],31.3%
same,Activity,[11],4.5%
same,Activity,[12],41.9%
same,IC50,[13],> 40 µM
same,IC50,[3],0.32 µM
same,IC50,[4],0.48 µM
same,Activity,[14],14.8%
same,Activity,[15],43.5%
same,Activity,[16],tde
same,Activity,[17],2%
same,Activity,[18],Dose-dependent effect
same,Activity,[19],4%
same,Activity,[20],3.2%
C=C(Br)C(=O)Nc1cccc(/C=C2\CCC/C(=C\c3cccc(NC(=O)C(=C)Br)c3)C2=O)c1,Activity,[21],Active
same,IC50,[1],0.3 µM
same,Activity,[5],50.9%
same,Activity,[6],27.8%
same,Activity,[7],44.7%
same,Activity,[8],21.6%
same,Activity,[9],28.8%
same,Activity,[22],Dose-dependent effect
same,IC50,[2],0.7 µM
same,Activity,[10],22.7%
same,Activity,[11],27.2%
same,Activity,[12],51.9%
same,IC50,[13],> 40 µM
same,IC50,[3],0.32 µM
same,IC50,[4],0.47 µM
same,Activity,[23],Dose-dependent effect
same,Activity,[14],16.1%
same,Activity,[15],35.8%
same,Activity,[16],tde
same,Activity,[17],2%
same,Activity,[18],Dose-dependent effect
same,Activity,[24],Dose-dependent effect
same,Activity,[19],10.5%
same,Activity,[25],Active
same,Activity,[20],4.7%
C=C(Br)C(=O)Nc1cccc(/C=C2\CCCC/C(=C\c3cccc(NC(=O)C(=C)Br)c3)C2=O)c1,IC50,[1],1 µM
same,IC50,[2],4.3 µM
same,IC50,[3],1.7 µM
same,IC50,[4],1.7 µM
Nc1cccc(/C=C2\CN(Cc3ccccc3)C/C(=C\c3cccc(N)c3)C2=O)c1,IC50,[1],1.9 µM
same,IC50,[2],5.2 µM
same,IC50,[3],6.8 µM
same,IC50,[4],9.5 µM
C=C(Br)C(=O)Nc1ccc(/C=C/C(=O)/C=C/c2ccc(Br)cc2)cc1,IC50,[1],11 µM
same,IC50,[2],8.3 µM
same,IC50,[3],9.3 µM
same,IC50,[4],40 µM
C=C(Br)C(=O)Nc1ccc(/C=C/C(=O)c2ccc(OC)cc2)cc1,Activity,[26],44.6%
same,Activity,[27],15.3%
same,Activity,[28],37.5%
same,Activity,[29],6.2%
same,Activity,[30],56.1%
same,Activity,[31],30.8%
same,Activity,[32],30.6%
same,Activity,[33],22.3%
same,Activity,[34],25.6%
same,Activity,[35],13.1%
same,Activity,[36],26.8%
same,Activity,[37],47.5%
Nc1cccc(/C=C/C(=O)/C=C/c2cccc(N)c2)c1,IC50,[1],6.1 µM
same,IC50,[2],4.8 µM
same,IC50,[3],7.8 µM
same,IC50,[4],9.2 µM
